We go through three compounds from ChEMBL document CHEMBL1122898, “Antiulcer agents. 1. Gastric antisecretory and cytoprotective properties of substituted imidazo[1,2-a]pyridines” (1985).

For orientation: inhibition in vivo means the drop in the measured response relative to a control, in per cent. Lower therefore signals little suppression. What is called ED50 is the dose that gives a 50% effect, or the effect in half of the subjects. A higher ED50 goes with a need for a large dose.

Assay [1] deals with Canis familiaris. As to the kind of experiment: Inhibition of histamine stimulated gastric acid secretion in adult mongrel dogs at dose 0.1 mg/kg given intravenously. The assay is classed as functional. Particulars: Canis lupus familiaris, Stomach, route intravenous. Put shortly:
(§1)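 Dogs with Heidenhain pouches, 12–18 kg, fasted 18 h. Compound given iv in 3 mL or by gavage in 5 mL of 0.4% methylcellulose/saline, 1 h after infusion start. 30-min collections titrated. Summed 3-h AO against the same dog's control AO gives % inhibition. Usually one dog per compound.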

In assay [2] the test system is Canis familiaris. As to the kind of experiment: Inhibition of histamine stimulated gastric acid secretion in adult mongrel dogs at dose 2 mg/kg given intravenously. The note with it: Canis lupus familiaris, Stomach, route intravenous. The class given is functional. The gist of the method:
as §1

The test system of assay [3] is Canis familiaris. In words: Inhibition of histamine stimulated gastric acid secretion in mongrel dogs following 4 mg/kg p.o. administration. The class given is functional. The note with it: Canis lupus familiaris, Stomach, route oral. The gist of the method: as §1
Assay [4] has as its system Canis familiaris. In words: Inhibition of histamine stimulated gastric acid secretion in adult mongrel dogs at dose 5 mg/kg given intravenously. The class given is functional. Particulars: Canis lupus familiaris, Stomach, route intravenous. The gist of the method:
as §1

For assay [5], the system named is Canis familiaris. In words: Inhibition of histamine stimulated gastric acid secretion in adult mongrel dogs at dose 8 mg/kg given orally. The class given is functional. The note with it: Canis lupus familiaris, Stomach, route oral. Put shortly:
as §1

Assay [6] is filed under the species Canis familiaris. As to the kind of experiment: Relative potency was calculated; value ranges from 0.1-2.1. The assay is classed as functional, Canis lupus familiaris.
Assay [7] has as its system Canis familiaris. As to the kind of experiment: Effective dose against histamine stimulated gastric acid secretion in adult mongrel dogs given orally; value ranges from 2.1-14.0. The class given is functional. The note with it: Canis lupus familiaris, Stomach, po.
For assay [8], the species on record is Rattus norvegicus. As to the kind of experiment: Oral gastric cytoprotective activity in the rat against ethanol-induced lesions. The class given is functional. Particulars: Stomach. Put shortly:
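Rats fasted and water-deprived for 20 h. Compound given orally, 1–30 mg/kg in 0.4% methylcellulose/saline, 30 min before 1 mL absolute ethanol po. Killed 1 h after ethanol. Linear hemorrhagic lesion lengths totalled per stomach, expressed as group mean. ED50 by linear regression.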

Assay [9] deals with Rattus norvegicus. In words: Gastric antisecretory activity in the pylorus-ligated rat and the reduction in acid output was measured after 4 hr by intraperitoneal (ip) administration of 40 mg/kg dose. The class given is functional. The gist of the method:
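Male Charles River CD rats, 150–200 g, fasted 24 h. Pylorus ligated under Brevital anesthesia. 40 mg/kg given ip in 2.5% Tween 80 at ligation. Stomach contents collected at 4 h and titrated with 0.1 N NaOH to pH 7.0. % inhibition from mean AO, 6 treated vs 8 control rats. Student's t test.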

Assay [10] has as its system Canis familiaris. In words: Inhibition of histamine stimulated gastric acid secretion in adult mongrel dogs at dose 2 mg/kg given orally. The assay is classed as functional. The note with it: Canis lupus familiaris, Stomach, route oral. Put shortly:
as §1

The subject of assay [11] is Canis familiaris. In words: Effective dose against histamine stimulated gastric acid secretion in adult mongrel dogs given orally. The assay is classed as functional. The note with it: Canis lupus familiaris, Stomach, po.
For assay [12], the system named is Canis familiaris. In words: Inhibition of histamine stimulated gastric acid secretion in adult mongrel dogs at dose 1 mg/kg given intravenously. The assay is classed as functional. The note with it: Canis lupus familiaris, Stomach, route intravenous. Put shortly: as §1
The test system of assay [13] is Canis familiaris. In words: Effective dose against histamine stimulated gastric acid secretion in adult mongrel dogs given intravenously; value ranges from 0.01-1.19. The class given is functional. The note with it: Canis lupus familiaris, Stomach, iv.

In the case of `Cc1nc2c(NCc3ccccc3)cccn2c1CC#N`, at 0.1 mg/kg the inhibition in vivo in the assay on Canis familiaris [1] was 85%. The compound further showed an inhibition in vivo at 2 mg/kg in the assay on Canis familiaris [2] of 96%. The compound also yielded an inhibition in vivo at 4 mg/kg with Canis familiaris [3] of 35%. In addition, at 5 mg/kg the inhibition in vivo with Canis familiaris [4] was 98%. Testing at 8 mg/kg with Canis familiaris [5] gave an inhibition in vivo of 75%. Besides, the Relative potency in the assay filed under Canis familiaris [6] is 1.5. Besides, the ED50 in the assay on Canis familiaris [7] is 6.7 mg/kg; in the assay listed under Rattus norvegicus [8], 2 mg/kg. In the assay with Rattus norvegicus [9], this compound showed an inhibition in vivo at 40 mg/kg of 98%.

`Cc1nc2c(OCc3ccsc3)cccn2c1CC#N` had an inhibition in vivo at 0.1 mg/kg with Canis familiaris [1] of 70%. Further, 2 mg/kg produced 40% inhibition in vivo in the assay with Canis familiaris [10]. At 4 mg/kg the inhibition in vivo in the assay on Canis familiaris [3] was 77%. The compound further registered an inhibition in vivo at 5 mg/kg in the assay with Canis familiaris [4] of 97%. The compound further displayed an inhibition in vivo at 8 mg/kg in the assay on Canis familiaris [5] of 88%. In addition, the ED50 is 2.7 mg/kg with Canis familiaris [11] and 2 mg/kg in the assay filed under Rattus norvegicus [8]. Also, the inhibition in vivo at 40 mg/kg in the assay on Rattus norvegicus [9] is 91%.

In the assay on Canis familiaris [1], `Cc1nc2c(OCc3ccccc3)cccn2c1CC#N` registered an inhibition in vivo at 0.1 mg/kg of 49%. The compound further yielded an inhibition in vivo at 1 mg/kg in the assay on Canis familiaris [12] of 88%. For the same compound, the inhibition in vivo at 2 mg/kg is 95% with Canis familiaris [2] and 20% in the assay with Canis familiaris [10]. This compound also displayed an inhibition in vivo at 4 mg/kg with Canis familiaris [3] of 42%. This compound registered an inhibition in vivo at 5 mg/kg with Canis familiaris [4] of 99%. The same compound had an inhibition in vivo at 8 mg/kg in the assay on Canis familiaris [5] of 77%. Moreover, the ED50 with Canis familiaris [13] was determined as 0.09 mg/kg; with Canis familiaris [7], 4.4 mg/kg; in the assay listed under Rattus norvegicus [8], 3 mg/kg. In the assay with Rattus norvegicus [9], this compound registered an inhibition in vivo at 40 mg/kg of 98%.
